From ChEMBL document CHEMBL1145194, “A bivalent ligand (KDAN-18) containing delta-antagonist and kappa-agonist pharmacophores bridges delta2 and kappa1 opioid receptor phenotypes” (J Med Chem, 2005)

Key:
Mus musculus [1] = test: Effective dose required for agonistic activity upon intrathecal administration in mouse (n=10) tail flick assay; assay type: functional
How it was run: (§1)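 CD1 mice dosed intrathecally, antinociception by tail-flick. A response counted as positive when latency exceeded control latency plus 3 SD of mean reaction time. ED50 given with 95% confidence limits. For combination dosing, the two monovalent ligands were coadministered i.t. in equimolar ratio.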

Mus musculus [2] = test: Ratio of effective dose of compound producing agonistic activity in presence and absence of norbinaltorphimine (2.5 nmol) upon intrathecal administration in mouse tail flick assay
[3] = target: T1, Opioid receptors; delta & kappa (Homo sapiens, UniProt P41145+P41143); test: Inhibition of [3H]deltorphin II binding to delta and kappa opioid receptors coexpressed in HEK 293 cells; assay type: cell-based; settings: hek293
Mus musculus [4] = test: Effective dose required for agonistic activity upon intrathecal administration in mouse (n=10) tail flick assay in presence of DN-18; assay type: functional; how it was run: as §1
Mus musculus [5] = test: Ratio of effective dose of compound producing agonistic activity in presence and absence of naltriben (50 pmol) upon intrathecal administration in mouse tail flick assay in presence of DN-18; assay type: functional
How it was run: (§2)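 Intrathecal tail-flick in CD1 mice. NTB was given i.t. at 50 pmol with a 10 min peak time. Ratio is agonist ED50 with antagonist divided by agonist ED50 alone, taken as significant when its 95% confidence interval is >1.0. For combination dosing, the monovalent pair was coadministered i.t. equimolar.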

Mus musculus [6] = test: Ratio of effective dose of compound producing agonistic activity in presence and absence of naltriben (50 pmol) upon intrathecal administration in mouse tail flick assay; assay type: functional; how it was run: as §2
[7] = target: T1, Opioid receptors; delta & kappa; test: Inhibition of [3H]U-69593 binding to delta and kappa opioid receptors coexpressed in HEK 293 cells; assay type: cell-based; settings: hek293
How it was run: (§3)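 Radioligand binding on intact HEK cells with [3H]U69593, using either δ and κ coexpressed in one line or a mixture of HEK cells singly expressing δ or κ. Run alone, with 10 nM NTB, or with 100 nM BNTX.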

Mus musculus [8] = test: Ratio of effective dose of compound producing agonistic activity in presence and absence of benzylidenenaltrexone (25 pmol) upon intrathecal administration in mouse tail flick assay in presence of DN-18; assay type: functional
How it was run: as §2, with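 “mice. BNTX” for “mice. NTB”, “at 25” for “at 50”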

Mus musculus [9] = test: Ratio of effective dose of compound producing agonistic activity in presence and absence of benzylidenenaltrexone (25 pmol) upon intrathecal administration in mouse tail flick assay; assay type: functional
How it was run: as §2, with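 “mice. BNTX” for “mice. NTB”, “at 25” for “at 50”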

[10] = target: T1, Opioid receptors; delta & kappa; test: Inhibition of [3H]deltorphin II binding to delta and kappa opioid receptors expressed in HEK 293 cells; assay type: cell-based; settings: hek293
[11] = target: T1, Opioid receptors; delta & kappa; test: Inhibition of [3H]U-69593 binding to delta and kappa opioid receptors expressed in HEK 293 cells; assay type: cell-based; settings: hek293; how it was run: as §3
Mus musculus [12] = test: Ratio of effective dose of compound producing agonistic activity in presence and absence of norbinaltorphimine (2.5 nmol) upon intrathecal administration in mouse tail flick assay in presence of DN-18
[13] = target: T1, Opioid receptors; delta & kappa; test: Inhibition of [3H]-U-69,593 binding to delta and kappa opioid receptors co-expressed in HEK 293 cells with 100 nM benzylidenenaltrexone; assay type: cell-based; settings: hek293; how it was run: as §3
Mus musculus [14] = test: Ratio of effective dose of compound producing agonistic activity in presence and absence of CTOP (5.9 pmol) upon intrathecal administration in mouse tail flick assay; assay type: functional
[15] = target: T1, Opioid receptors; delta & kappa; test: Inhibition of [3H]U-69593 binding to delta and kappa opioid receptors expressed in HEK 293 cells with 100 nM benzylidenenaltrexone; assay type: cell-based; settings: hek293; how it was run: as §3
[16] = target: T1, Opioid receptors; delta & kappa; test: Inhibition of [3H]-U-69,593 binding to delta and kappa opioid receptors co-expressed in HEK 293 cells with 10 nM naltriben; assay type: cell-based; settings: hek293; how it was run: as §3
[17] = target: T1, Opioid receptors; delta & kappa; test: Inhibition of [3H]U-69593 binding to delta and kappa opioid receptors expressed in HEK 293 cells with 10 nM naltriben; assay type: cell-based; settings: hek293; how it was run: as §3
Mus musculus [18] = test: Ratio of effective dose of compound producing agonistic activity in presence and absence of KDN21 upon intrathecal administration in mouse tail flick assay; assay type: functional

Structure (SMILES)	ED50 (Mus musculus [1])	ED50 Ratio (Mus musculus [2])	Ki [3]	ED50 (Mus musculus [4])	ED50 Ratio (Mus musculus [5])	ED50 Ratio (Mus musculus [6])	Ki [7]	ED50 Ratio (Mus musculus [8])	ED50 Ratio (Mus musculus [9])	Ki [10]	Ki [11]	ED50 Ratio (Mus musculus [12])	Ki [13]	ED50 Ratio (Mus musculus [14])	Ki [15]	Ki [16]	Ki [17]	ED50 Ratio (Mus musculus [18])
CNC(=O)CNC(=O)CNC(=O)CCC(=O)NCC(=O)NCC(=O)Nc1cccc([C@@H](CN2CCCC2)N(C)C(=O)Cc2ccc(Cl)c(Cl)c2)c1	0.11 nmol/mouse	10.8	> 1000 nM	0.14 nmol/mouse	~1	1.5	36.2 nM	~1	1.3	> 1000 nM	23.9 nM	44.8	–	–	–	–	–	–
CNC(=O)CNC(=O)CCC(=O)NCC(=O)Nc1cccc([C@@H](CN2CCCC2)N(C)C(=O)Cc2ccc(Cl)c(Cl)c2)c1	1.4 nmol/mouse	11	281.2 nM	–	–	1	41.6 nM	–	1	> 1000 nM	6.75 nM	–	–	–	–	–	–	–
CNC(=O)CNC(=O)CCC(=O)NCC(=O)Nc1cccc2c3c([nH]c12)[C@@H]1Oc2c(O)ccc4c2[C@@]12CCN(CC1CC1)[C@H](C4)[C@]2(O)C3	–	–	0.46 nM	–	–	–	> 1000 nM	–	–	0.15 nM	> 1000 nM	–	–	–	–	–	–	–
CNC(=O)CNC(=O)CNC(=O)CCC(=O)NCC(=O)NCC(=O)Nc1cccc2c3c([nH]c12)[C@@H]1Oc2c(O)ccc4c2[C@@]12CCN(CC1CC1)[C@H](C4)[C@]2(O)C3	–	–	0.91 nM	–	–	–	> 1000 nM	–	–	1.07 nM	> 1000 nM	–	–	–	–	–	–	–
CN(C(=O)Cc1ccc(Cl)c(Cl)c1)[C@H](CN1CCCC1)c1cccc(NC(=O)CNC(=O)CNC(=O)CCC(=O)NCC(=O)NCC(=O)Nc2cccc3c4c([nH]c23)[C@@H]2Oc3c(O)ccc5c3[C@@]23CCN(CC2CC2)[C@H](C5)[C@]3(O)C4)c1	0.19 nmol/mouse	39.3	0.008 nM	–	–	25.9	0.06 nM	–	3	0.52 nM	2.51 nM	–	0.19 nM	0.8	1.14 nM	2.34 nM	1.94 nM	0.65
CN(C(=O)Cc1ccc(Cl)c(Cl)c1)[C@H](CN1CCCC1)c1cccc(NC(=O)CNC(=O)CNC(=O)CCCCC(=O)NCC(=O)NCC(=O)Nc2cccc3c4c([nH]c23)[C@@H]2Oc3c(O)ccc5c3[C@@]23CCN(CC2CC2)[C@H](C5)[C@]3(O)C4)c1	0.5 nmol/mouse	3.4	–	–	–	2	–	–	3.4	–	–	–	–	–	–	–	–	–
CN(C(=O)Cc1ccc(Cl)c(Cl)c1)[C@H](CN1CCCC1)c1cccc(NC(=O)CNC(=O)CCC(=O)NCC(=O)Nc2cccc3c4c([nH]c23)[C@@H]2Oc3c(O)ccc5c3[C@@]23CCN(CC2CC2)[C@H](C5)[C@]3(O)C4)c1	0.44 nmol/mouse	33	1.23 nM	–	–	1.1	1.66 nM	–	2.1	0.43 nM	1.9 nM	–	3.79 nM	–	2.75 nM	4.06 nM	2.02 nM	–
